As usually defined, the GI50 is the concentration at which growth is held to half of that of the control. The term IC50 denotes the concentration that gives 50% inhibition. A word on the inhibition: it is the percentage by which the read-out fell short of the control. Lower therefore signals a weak effect.

The values below come from ChEMBL document CHEMBL1156957, “Synthesis, antitubulin, and antiproliferative SAR of analogues of 2-methoxyestradiol-3,17-O,O-bis-sulfamate” (J Med Chem, 2010).

For assay [1], the system named is MCF7. The experiment in a line: Antiproliferative activity against human MCF7 cells after 96 hrs by WST-1 assay. The settings on record: MCF7, 96 h. In kind it is functional.
Assay [2] in a line: Inhibition of bovine brain tubulin assembly assessed as decrease in turbidity after 20 mins. More on the design: species or system Bos taurus. The method, boiled down:
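Bovine brain tubulin at 1.0 mg/mL (10 μM) preincubated 15 min at 30 °C with varying compound concentrations, no GTP. Chilled on ice, then GTP added (0.4 mM final). Baseline taken at 0 °C, then rapid jump to 30 °C and turbidity rise followed spectrophotometrically for 20 min. IC50 is the concentration halving the turbidity increase.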

Assay [3] relates to MDA-MB-231. The assay can be described thus: Antiproliferative activity against human MDA-MB-231 cells after 96 hrs by WST-1 assay. The class given is functional. The settings on record: MDA-MB-231, 96 h. The method, boiled down: (§1)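 DU-145 and MDA-MB-231 cells kept in RPMI-1640 with 10% FBS, penicillin and streptomycin at 37 °C, 5% CO2. Seeded at 5000 cells/well and exposed to 10^-9–10^-4 M compound or vehicle for 96 h. Live cells counted by WST-1. Viability taken as percent of mean control and GI50 derived. Triplicate experiments.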
In general terms: Formazan colour is commonly taken as a measure of viable cells.

Assay [4] relates to UACC-62. The assay can be described thus: Antiproliferative activity against human UACC62 cells after 96 hrs by WST-1 assay. In kind it is functional. Conditions: UACC-62, 96 h.
Assay [5] is filed under the species Bos taurus. The assay can be described thus: Displacement of [3H]colchicine from bovine brain tubulin at 5 uM after 10 mins. (Displacement assays read how much labelled ligand stays bound in the presence of the test substance.)
The test system of assay [6] is SN12C. The assay can be described thus: Antiproliferative activity against human SN12C cells after 96 hrs by WST-1 assay. The class given is functional.
Assay [7] deals with DU-145. The experiment in a line: Antiproliferative activity against human DU145 cells after 96 hrs by WST-1 assay. The settings on record: DU-145, 96 h. The class given is functional. In a few lines: as §1
In assay [8] the test system is HOP-62. The experiment in a line: Antiproliferative activity against human HOP62 cells after 96 hrs by WST-1 assay. The class given is functional. The settings on record: HOP-62, 96 h.
Assay [9] relates to HCT-116. The experiment in a line: Antiproliferative activity against human HCT116 cells after 96 hrs by WST-1 assay. The class given is functional. The settings on record: HCT-116, 96 h.
Assay [10] concerns OVCAR-3. The assay can be described thus: Antiproliferative activity against human OVCAR-3 cells after 96 hrs by WST-1 assay. The class given is functional. Conditions: OVCAR-3, 96 h.
Assay [11] concerns SF-539. The experiment in a line: Antiproliferative activity against human SF539 cells after 96 hrs by WST-1 assay. The settings on record: SF-539, 96 h. In kind it is functional.

Turning to `COc1cc2c(cc1OS(=O)(=O)N(C)C)CC[C@@H]1[C@@H]2CC[C@]2(C)C(=O)CC[C@@H]12`, the GI50 in assay [1] is greater than 10 µM. Also, the IC50 in assay [2] is greater than 40 µM.
For the compound `CCc1cc2c(cc1OS(N)(=O)=O)CC[C@@H]1[C@@H]2CC[C@]2(C)[C@@H](OS(C)(=O)=O)CC[C@@H]12`, the GI50 in assay [3] is 0.2 µM; in assay [4] it was less than 0.01 µM; in [6], less than 0.01 µM; in assay [7], 0.57 µM; in assay [8], less than 0.01 µM; in assay [9] it was less than 0.01 µM. Besides, the GI50 in [10] and in assay [11] was less than 0.01 µM throughout. This compound yielded an inhibition in assay [5] of 49%. Besides, in [2], the IC50 came to 1.6 µM.
